Results as given in ChEMBL document CHEMBL1139013, “Synthesis and biological evaluation of novel 9-substituted-8-hydroxyadenine derivatives as potent interferon inducers” (J Med Chem, 2006).

Key:
Assay type in all cases: functional
[1] = tested on: Splenocyte; experiment: Induction of IFN in C3H/HeJ mouse splenocytes at 100 nM
Outline: (§1)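 Mouse splenocytes are suspended at 2 × 10⁶ cells/mL in MEM with 5% fetal calf serum, penicillin and streptomycin. They are mixed 1:1 with compound (DMSO stock diluted 500-fold in medium) and cultured 18 h at 37 °C in 5% CO₂. Supernatants are filter-sterilized and stored at -80 °C. IFN (IU/mL) is measured by L929/vesicular stomatitis virus bioassay.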

[2] = tested on: Splenocyte; experiment: Induction of IFN in C3H/HeJ mouse splenocytes at 10 nM; outline: as §1
[3] = tested on: Splenocyte; experiment: Induction of IFN in C3H/HeJ mouse splenocytes at 3 nM; outline: as §1
[4] = tested on: Mus musculus; experiment: Induction of IFN in BALB/c mice at 0.1 mg/kg, po
[5] = tested on: Splenocyte; experiment: Induction of IFN in C3H/HeJ mouse splenocytes at 30 nM; outline: as §1
[6] = tested on: Mus musculus; experiment: Induction of IFN in BALB/c mice at 0.3 mg/kg, po

| Structure (SMILES) | Activity [1] [IU/ml] | Activity [2] [IU/ml] | Activity [3] [IU/ml] | Activity [4] [IU/ml] | Activity [5] [IU/ml] | Activity [6] [IU/ml] |
| --- | --- | --- | --- | --- | --- | --- |
| CCCCNc1nc(N)c2nc(O)n(Cc3ccc(C)nc3Cl)c2n1 | 3.4 | 8.4 | <0.5 | <5 |  |  |
| CCCCNc1nc(N)c2nc(O)n(Cc3ccccn3)c2n1 | 9.1 | <0.5 |  |  | 7.4 | <5 |
| CCCCNc1nc(N)c2nc(O)n(Cc3ccc4ccccc4c3)c2n1 | 17.4 | <0.5 |  |  | 7.1 | <5 |
| CCCCNc1nc(N)c2nc(O)n(Cc3ccc(Cl)nc3Cl)c2n1 | 5.7 | <0.5 |  | 42 | 14.6 |  |
| CCCCNc1nc(N)c2nc(O)n(CCc3ccccc3)c2n1 | <0.5 |  |  |  |  |  |
| CCCCNc1nc(N)c2nc(O)n(Cc3cccnc3Cl)c2n1 | 5 | 3.7 | <0.5 | <5 | 16.3 | 94 |
| CCCCNc1nc(N)c2nc(O)n(Cc3ccc(F)c(F)c3)c2n1 | 7.1 | 6.4 | <0.5 | 35 | 14.7 | 338 |
| CCCCNc1nc(N)c2nc(O)n(CC3CCCCC3)c2n1 | 3.7 | <0.5 |  |  | 1.7 |  |
| CCCCNc1nc(N)c2nc(O)n(Cc3ccc(C)cc3)c2n1 | 2 | 9.2 | <0.5 | 28 | 6.2 | 356 |
| CCCCNc1nc(N)c2nc(O)n(Cc3ccc(Cl)cc3)c2n1 | 7.4 | 8.5 | <0.5 | 7 | 8.2 | 219 |
| CCCCNc1nc(N)c2nc(O)n(Cc3cccc(C)c3)c2n1 | 5.5 | <0.5 |  |  | 3 |  |
| Nc1nc(NCc2ccccc2)nc2c1nc(O)n2Cc1ccccc1 | 80.4 | 44.4 | <0.5 | 203 |  | 398 |
| Nc1nc(NCc2ccccc2)nc2c1nc(O)n2Cc1ccc(F)cc1 | 4.5 |  |  |  | <0.5 | <5 |
| CCCCNc1nc(N)c2nc(O)n(CC(C)C)c2n1 | 4.1 |  |  |  | <0.5 |  |
| COCCNc1nc(N)c2nc(O)n(Cc3ccccc3)c2n1 | 7.1 |  |  | 44 | <0.5 | 639 |
| CCCCNc1nc(N)c2nc(O)n(Cc3cnccn3)c2n1 | 4.2 | <0.5 |  |  | 2.9 |  |
| CCCCNc1nc(N)c2nc(O)n(Cc3ccc(O)cc3)c2n1 | 3.1 | 12.4 | <0.5 |  |  | 20 |
| CCCCNc1nc(N)c2nc(O)n(Cc3ccc(OC)cc3)c2n1 | 2 | 6.5 | <0.5 | 73 | 4.7 | 933 |
| Nc1nc(NCc2ccncc2)nc2c1nc(O)n2Cc1ccc(F)cc1 | 5.2 | 11.1 | <0.5 | 19 |  | 492 |

| Structure (SMILES) | Activity [1] [IU/ml] | Activity [2] [IU/ml] | Activity [3] [IU/ml] | Activity [4] [IU/ml] | Activity [5] [IU/ml] | Activity [6] [IU/ml] |
| --- | --- | --- | --- | --- | --- | --- |
| CCCCNc1nc(N)c2nc(O)n(Cc3ccc(-c4ccccc4)cc3)c2n1 | 3.4 |  |  |  | 0.5 |  |
| CCCCNc1nc(N)c2nc(O)n(CC(C)(C)O)c2n1 | 0.6 |  |  |  | <0.5 | <5 |
| CCCCNc1nc(N)c2nc(O)n(Cc3ccc(F)cc3)c2n1 | 4.2 | 12.8 | <0.5 | 139 |  | 313 |
| CCCCNc1nc(N)c2nc(O)n(Cc3ccccc3)c2n1 | 3.4 |  |  | 113 | <0.5 | 465 |
| CCCCNc1nc(N)c2nc(O)n(Cc3ccccc3C)c2n1 | 3.6 | <0.5 |  |  | 3 |  |
| CCCCNc1nc(N)c2nc(O)n(Cc3cnccc3Cl)c2n1 | 4.2 |  |  |  | <0.5 |  |
| CCCCNc1nc(N)c2nc(O)n(Cc3ccc(OCc4ccccc4)cc3)c2n1 | 10.6 |  |  |  | <0.5 |  |
| CCCCNc1nc(N)c2nc(O)n(Cc3ccccc3Cl)c2n1 | 4.5 | <0.5 |  |  | 2 |  |
| CCCCNc1nc(N)c2nc(O)n(Cc3ccncc3)c2n1 | 4.3 | 4.2 | <0.5 | 21 | 11.9 |  |
| CCCCNc1nc(N)c2nc(O)n(Cc3cccc(Cl)c3)c2n1 | 4.4 | <0.5 |  |  | 2.8 |  |
| CCCCNc1nc(N)c2nc(O)n(Cc3cccnc3C)c2n1 | 3 | 12.8 | <0.5 |  | 8.3 |  |
| CCCCNc1nc(N)c2nc(O)n(Cc3ccc(CCCC)cc3)c2n1 | 11 |  |  |  | <0.5 | <5 |
| CCCCNc1nc(N)c2nc(O)n(Cc3ccc(Cl)s3)c2n1 | 7.2 | 8.9 | <0.5 | 34 | 11.3 | 484 |
| COCCNc1nc(N)c2nc(O)n(Cc3ccc(F)cc3)c2n1 | 8.3 | <0.5 |  | 54 | 4.8 | 521 |
| CCCCNc1nc(N)c2nc(O)n(Cc3ccc([N+](=O)[O-])cc3)c2n1 | 2 | 11.6 | <0.5 | 61 | 4.5 | 444 |
| Nc1nc(NCc2ccncc2)nc2c1nc(O)n2Cc1ccccc1 | 9.1 | 2.2 | <0.5 | <5 | 3.9 | 73 |
| CCCCNc1nc(N)c2nc(O)n(Cc3ccc(Cl)c(Cl)c3)c2n1 | 10 | 0.8 | <0.5 | <5 |  | 136 |
| CCCCNc1nc(N)c2nc(O)n(Cc3ccc(C(C)(C)C)cc3)c2n1 | 13 | <0.5 |  |  | 4.4 | <5 |
